The series relates to MS2 coat protein. The experiment in a line: apparent Kd, MS2 coat protein; higher = weaker binding; RNA-MaP array; FMN 200 µM where present. The procedure, abridged: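 On Illumina sequencing-chip clusters, designs were transcribed by stalled E. coli RNA polymerase and titrated with SNAP-549-labelled MS2 coat protein (0.7 or 1.5 nM, doubling to 3 µM), without and then with constant ligand, in 100 mM Tris-HCl pH 7.5, 80 mM KCl, 4 mM MgCl2, BSA, DTT, yeast tRNA and Tween-20. Apparent Kd is the median of filtered per-cluster curve fits to green signal normalised to red-channel RNA signal and control-cluster median Fmax.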

The mark [1] stands for this setting: designed as: OFF switch for flavin mononucleotide, no ligand.
Setting [2] is: ligand present: flavin mononucleotide, designed as: OFF switch for flavin mononucleotide.
Setting [3] is: designed as: ON switch for flavin mononucleotide, no ligand.
[4] abbreviates: ligand present: flavin mononucleotide, designed as: ON switch for flavin mononucleotide.

The apparent Kd is the concentration giving half-maximal binding under the conditions of the assay.

Consider “GCACUGGAUGUAGGAUAUCAGGACGAUAAGUCCUGAGAAGGACAUGAGGAUCACCCAUGUAAUAACUCCCAGUGCUAUAAUAUA”, for which the “apparent Kd” value worked out at 16.4 nM under setting [1] and 20.1 nM under setting [2].

For the sequence “UGACCCAUGACAUGAGAUGACAUGAGGAUCACCCAUGUGUACAAGGAUAUGUUGGUCAAAGGUCGGCAGAAGGUGUAAUGGGAU”, the “apparent Kd” value under setting [1] worked out at 59.8 nM and the “apparent Kd” value under setting [2] turned out to be 146 nM.

Take “ACAAAUGGAGGAUAUACAUGAGGAUCACCCAUGUUUAUCCUACAUAUGUGAUCCUCAUGUAGAAGGCCAUUUGA”: the “apparent Kd” value is 11.4 nM under setting [1] and 10.8 nM under setting [2].

“GCACGGUAUGUAGGAUAUGCAUAGCAUUGCUAUGCAGAAGGACAUGAGGAUCACCCAUGUAUGUAUUCCAUACAUUUCCCGUGC”: the “apparent Kd” value under setting [1] was found to be 5.73 nM and the “apparent Kd” value under setting [2] amounted to 5.74 nM.

For the sequence “GGCGGCGCGGGCCACCGCAGGGCCAGAAGGACAUGAGGAUCACCCAUGUGGCAGAACAGGGCGGUGUAGGAUAUGGCAGGCUCG”, the “apparent Kd” value reads like this: under setting [1], 35.5 nM; under setting [2], 76.2 nM.

As to “UGAGCGACCACAGGAUAUGCUUGAGAAGACCGAGCAGAAGGGUGGAAGAGCGUGCAGUGACAUGAGGAUCACCCAUGUGGUUGG”, the “apparent Kd” value reads like this: under setting [3], 173 nM; under setting [4], 170 nM.

In the case of “UGAAAUCAUGUAGGAUAUGCAUGGCGAAGCUGCGCAGAAGGACAUGAGGAUCACCCAUGUUAUAGCUACCCAGUUCGGUGGCAA”, the “apparent Kd” value under setting [1] was 37.3 nM and the “apparent Kd” value under setting [2] was determined as 171 nM.

Regarding “AUCCGGAGUCAGGAUAUGUGGCUAAAGAUGCGCAUAGAAGGGAUUACAUGAGGAUCACCCAUGUGGCUUACAUG”, the “apparent Kd” value reads like this: under setting [1], 132 nM; under setting [2], 109 nM.

Regarding “ACAAUAAACUAGAAGGUGGUGAUACAUGAGGAUCACCCAUGUAUAGUACUGAGGAUAUGGAUGAUUGAAGUGAAUAUCGUAGCA”, the “apparent Kd” value was determined as 111 nM under setting [3] and 86 nM under setting [4].

Turning to “AAUAAACUCACAGGAUAUAGCAGAGAUCGCGUGAACUUACAGGCGACGAUGCUAGAAGGGUGACCACAUGAGGAUCACCCAUGU”, the “apparent Kd” value is, setting by setting: under setting [3], 673 nM; under setting [4], 120 nM.

As for “UUUGCAUUCCGAGGAUAUUCAUAUAAUAAAUAAACAUGAGGAUCACCCAUGUGGCGAAAGCCUAGGGAGAAGGCGGUUUGCUUU”, the “apparent Kd” value came to 139 nM under setting [3] and 25.7 nM under setting [4].

In the case of “GGAGCACAUAUUAACAUGAGGAUCACCCAUGUCAAAAGACAUGAGGAUAUGGAUCCGAAAAGGAUCUAGAAGGCAUGGUGCUCC”, the “apparent Kd” value reads like this: under setting [3], 690 nM; under setting [4], 22.1 nM.

In the case of “CAGGUAGACUGAGGAUAUACACUAAACAGCUAGUCUAUCUAGCUGACCACAUGAGGAUCACCCAUGUAGAAGGCAGUCUGCCUG”, the “apparent Kd” value by setting is: under setting [1], 18.1 nM; under setting [2], 39.2 nM.

With “GCCGAAUGAACAUGAGGAUCACCCAUGUACAGGAAACUGAAUGAGGAUAUCCAUAGCAAAGCUAUGGAGAAGGCAUGGGUCGGC”, the “apparent Kd” value under setting [3] was found to be 465 nM and the “apparent Kd” value under setting [4] is 99.7 nM.

Turning to “AUAUCUUGUCGAGGAUAUGUUGUAUUGAUCUGAAAACAUGAGGAUCACCCAUGUAUACGGUGGGAACAGAAGGUGAAUGUAGAA”, the “apparent Kd” value under setting [1] is 574 nM and the “apparent Kd” value under setting [2] came to 715 nM.

As for “GUGGUCAGACAUGAGGAUCACCCAUGUGGAAUAAAUAAGGCAUAGGAUAUGAAAUAUAGGAUAUAUCAGAAGGAUGGGUUGGUG”, the “apparent Kd” value runs as follows: under setting [3], 164 nM; under setting [4], 191 nM.

On to “ACGGAACAUGAGGAUCACCCAUGUAUCUGAGAUAAGGUCUCGCAGGAUAUUCAGAGAAGCCUAUCGGAGAAGGGUGACACCAAA”, for which the “apparent Kd” value reads like this: under setting [3], 38.4 nM; under setting [4], 15.5 nM.

On to “CAGUACUGAGGAUAUACAUGAGGAUCACCCAUGUGUCCCUGCUAGGAAACUAGCAAUAGUAGAAGGCAGUACUG”, for which the “apparent Kd” value under setting [1] worked out at 17.7 nM and the “apparent Kd” value under setting [2] was found to be 199 nM.

Turning to “ACCAUUUACUAAUUGUCUAUACAUGAGGAUCACCCAUGUUAUGAGGAUAUCAUCGUGAAACACGAUGAGAAGGCAUAGCAUUCG”, the “apparent Kd” value is, setting by setting: under setting [1], 64.5 nM; under setting [2], 213 nM.

As to “GGUUGGUAUGAUUGGGUAUGAUACAUGAGGAUCACCCAUGUGCAGGAUAUGUUACACUCACGAUGAUAGAAGGGUAGGGUUUGA”, the “apparent Kd” value was 305 nM under setting [1] and 270 nM under setting [2].

As for “ACGGUGGUCACAGGAUAUCCGGCACGCGUGCCCGGAGAAGGGUGACUCAGAACCACAUGAGGAUCACCCAUGUGCCUUGCCGUA”, the “apparent Kd” value under setting [3] was determined as 186 nM and the “apparent Kd” value under setting [4] amounted to 37.1 nM.

“GUCAGCUCGUCAGGAUAUACGUCACUGCUUCGGCAGUGUGGUAAGAUCACAUGAGGAUCACCCAUGUAGAAGGGACGAGCUGAU”: the “apparent Kd” value by setting is: under setting [1], 12.3 nM; under setting [2], 291 nM.

On to “ACGCAGCUGGGUGAGGAUAUCGGUGGUACUACAUGAGGAUCACCCAUGUCCGAAGCUCGGACCUCCGAGAAGGCGCCCGGCUGCG”, for which the “apparent Kd” value was determined as 284 nM under setting [3] and 31.4 nM under setting [4].

“GGAGACCUCACAGGAUAUGCUGGACUUUGUCCAGCAGAAGGGUGAAAACAUGAGGAUCACCCAUGUAUGGUCUCCAAAUUUAAG”: the “apparent Kd” value under setting [3] was 190 nM and the “apparent Kd” value under setting [4] came to 15.3 nM.

As for “GGAUCGAAUGUGAGGAUAUACCUAUGGAAACAUAGGUAGAAGGCACAUGAGGAUCACCCAUGUCCUAACGGUCC”, the “apparent Kd” value by setting is: under setting [1], 419 nM; under setting [2], 456 nM.

As to “AAAGCACGAGGAUAUACAUGAGGAUCACCCAUGUAUAACCAAAAAAAAAGAUCCUCAUGUAGAAGGCGUGCAAA”, the “apparent Kd” value runs as follows: under setting [1], 18.9 nM; under setting [2], 16.8 nM.

As for “UUGGACGGCGUAGGAUAUGUAGGAUAUUCCUACAUGAGGAUCACCCAUGUUGACAUGGAAGAAGGACAGAAGGACGAUGUCCAU”, the “apparent Kd” value under setting [3] worked out at 303 nM and the “apparent Kd” value under setting [4] was determined as 4.94 nM.

On to “UCCUUCUGUUGAGGAUAUGUAAGACAGCGGCUGCUAUUGCGGCACGCUGAUACAGAAGGCAACAUGAGGAUCACCCAUGUUCAA”, for which the “apparent Kd” value reads like this: under setting [1], 26.4 nM; under setting [2], 205 nM.

Take “CUUCGACAUGAGGAUCACCCAUGUCAGGAUAUUGUGUAUCUGGUUUUUUACAGAUAGACAAGAAGGGAUGUGUU”: the “apparent Kd” value by setting is: under setting [1], 27.1 nM; under setting [2], 23.4 nM.

“AAGCAGGGAGGAUAUACAUGGACACACAUUGGUGUAGAACUACAUGAGGAUCACCCAUGUAGAAGGCCCAAAUA”: the “apparent Kd” value under setting [1] was 52.9 nM and the “apparent Kd” value under setting [2] is 71.5 nM.

Regarding “AAUUUUUAACAGAAGGCGUUUAUAGUUAAGUUACGAGGAUAUGUUUUACAUGAGGAUCACCCAUGUUACUAGGGUAGUAUAUAU”, the “apparent Kd” value under setting [3] was found to be 42.4 nM and the “apparent Kd” value under setting [4] was found to be 30.8 nM.

As to “AAUCCACAUGAGGAUCACCCAUGUCAGGAUAUUGUUACUAGAGCGCACCUGUGUUCUACGAGAAGGGACUAAAC”, the “apparent Kd” value is, setting by setting: under setting [1], 12 nM; under setting [2], 12.2 nM.

With “UGUAAGAUGCAGAAGGUGUUAGCUAGAGCUACGACAUGAGGAUCACCCAUGUACUAGAAACAGUACAAGGAUAUGCAUCUUACC”, the “apparent Kd” value runs as follows: under setting [3], 19.6 nM; under setting [4], 6.43 nM.

For the sequence “GGACGUCUCAUUAACAUGAGGAUCACCCAUGUCGAUAGACAUGAGGAUAUGGAUCCUAAUUGGAUCCAGAAGGCAUGGACGUCC”, the “apparent Kd” value under setting [3] came to 1040 nM and the “apparent Kd” value under setting [4] came out at 67.6 nM.

“UUCAGACAUGAGGAUCACCCAUGUGAGGAUAUGAUGCGAUCGUCGAAAGACGAUAGCAUCAGAAGGCACAUAUG”: the “apparent Kd” value under setting [1] is 167 nM and the “apparent Kd” value under setting [2] amounted to 315 nM.

For “GGAGGACAUGAGGAUCACCCAUGUGGAUGAUCGCUAGGAUAUGCGUGCAGGAAGAGUGGUGCAGAAGGAGUGGGAU”, the “apparent Kd” value was determined as 451 nM under setting [3] and 288 nM under setting [4].

As to “GCUAAGCGAAUUAAGAUGAAUAGAACAUGAGGAUCACCCAUGUAGGAUAUGCUACACAAAGUGUAGCAGAAGGACAAGCUUAGC”, the “apparent Kd” value was determined as 20.2 nM under setting [1] and 25.4 nM under setting [2].

For the sequence “UUGGCAUCGUAGAAGGGUGACAUGAGGAUCACCCAUGUGACGAUAUUUCUCGAGAUAUGUCGUCCACAGGAUAUACGAGCGAAC”, the “apparent Kd” value runs as follows: under setting [3], 72.3 nM; under setting [4], 42.4 nM.

As for “UGGUACUAGGGAGGAUAUGGGAAGAUACAUGAGGAUCACCCAUGUGUAAGAAUGCCGAGAGGCAACUAGAAGGCCCUAGUACCU”, the “apparent Kd” value under setting [3] worked out at 56 nM and the “apparent Kd” value under setting [4] stood at 6.58 nM.

For “UUCCUGUCAGGAUAUGACUAGAUGCACGAAAGUGUGUUUAGUUAGAAGGGACAUGAGGAUCACCCAUGUAGUCC”, the “apparent Kd” value is, setting by setting: under setting [1], 23.5 nM; under setting [2], 39 nM.

With “GUGGUCAGACAUGAGGAUCACCCAUGUGGAAUAAAUAACGGACAGGAUAUGCAAUAUAGGAUAUAGUAGAAGGGUUGAUUGGUG”, the “apparent Kd” value by setting is: under setting [3], 56.5 nM; under setting [4], 60.6 nM.

With “GUGGUUGUCGUAGGAUAUGUAGGAUAUUCCUACAUGAGGAUCACCCAUGUUCGCAUGGAAGAAGGACAGAAGGACGAUGACCAC”, the “apparent Kd” value under setting [3] came out at 1250 nM and the “apparent Kd” value under setting [4] was 10.2 nM.

As for “GCUGCGCGAGGAUAUGCGGUUUGCGCUGUGGCCCGUGGCGUACAUGAGGAUCACCCAUGUAGAAGGCGUGCGGG”, the “apparent Kd” value turned out to be 11.6 nM under setting [1] and 12.1 nM under setting [2].

As to “UUCAGCGAUCAAGGAUAUCUAUAAACAUGAGGACAUGAGGAUCACCCAUGUUGAUCACCCAUGUAGGAGAAGGUGAACAUGAGG”, the “apparent Kd” value was 81.8 nM under setting [3] and 29.8 nM under setting [4].

On to “GGAGCACAUAAAUACAUGAGGAUCACCCAUGUCAAAAGACAUGAGGAUAUGGAUCGGAAAACGAUCUAGAAGGCAUGGUGCUCC”, for which the “apparent Kd” value is, setting by setting: under setting [3], 533 nM; under setting [4], 20.9 nM.

Consider “CUAACACAUGAGGAUCACCCAUGUGAGGAUAUGCGUACGUUGUCCGUAGGCGACGUGCGCAGAAGGCGCUUGGU”, for which the “apparent Kd” value is, setting by setting: under setting [1], 55.8 nM; under setting [2], 62.8 nM.

“GAUCCUUCUGUUAGGAUAUGCUUUGGGCUUCCGCAGUAGAAGGAACAUGAGGAUCACCCAUGUCCGAUGCCGUC”: the “apparent Kd” value turned out to be 74.6 nM under setting [1] and 101 nM under setting [2].

“CUUUUAUAAUAGAAGGUAGACUUCAUGAGGAUCACCCAUGUGUUGGUACUAAGGAUAUGUAAUAACAUGAGGAUCACCCAUGUU”: the “apparent Kd” value reads like this: under setting [3], 15.8 nM; under setting [4], 16.1 nM.

These data come from the EternaBench riboswitch data.
